Results of several laboratories.
Target: Tyrosine-protein kinase ZAP-70 (ZAP70, Homo sapiens, UniProt P43403)
One construct used (P43403 1-619): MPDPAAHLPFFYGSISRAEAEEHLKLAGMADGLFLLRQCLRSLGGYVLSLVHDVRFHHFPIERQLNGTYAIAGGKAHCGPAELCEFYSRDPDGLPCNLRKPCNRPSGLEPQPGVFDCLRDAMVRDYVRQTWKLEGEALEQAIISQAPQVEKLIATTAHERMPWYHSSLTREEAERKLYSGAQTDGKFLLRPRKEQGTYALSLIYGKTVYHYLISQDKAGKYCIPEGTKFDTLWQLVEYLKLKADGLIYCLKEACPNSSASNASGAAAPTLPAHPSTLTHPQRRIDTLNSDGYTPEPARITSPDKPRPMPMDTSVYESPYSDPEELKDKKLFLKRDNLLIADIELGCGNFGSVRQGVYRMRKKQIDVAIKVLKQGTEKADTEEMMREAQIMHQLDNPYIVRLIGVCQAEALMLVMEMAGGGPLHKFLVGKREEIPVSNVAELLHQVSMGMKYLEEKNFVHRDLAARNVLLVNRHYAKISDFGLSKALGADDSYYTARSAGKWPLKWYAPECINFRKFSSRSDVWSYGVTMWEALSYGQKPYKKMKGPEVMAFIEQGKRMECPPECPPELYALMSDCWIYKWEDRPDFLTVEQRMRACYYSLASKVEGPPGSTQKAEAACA

SMILES | effect on | method | tested at | remaining binding
CSc1cccnc1N1CCN(Cc2nc3ccccc3[nH]2)CC1 | cell-free assay | competition with immobilised ligand | 1 µM | 99%
O=C(Nc1c[nH]nc1C(=O)NC1CCNCC1)c1cc(F)cc(F)c1 | binding | competition with immobilised ligand | 1 µM | 87%
C=CC(=O)N1CCC(C(=O)NCC(=O)N2CCN(c3nc(-c4cnc(N)nc4C(F)F)nc(N4CCOCC4)n3)CC2)CC1 | binding | competition with immobilised ligand | 1 µM | 100%
C[C@H]1CCN(c2nccc(-c3cnn4ncccc34)n2)C1 | binding |  | 1 µM | 73%
COc1cnc(Nc2cccc(S(N)(=O)=O)c2)nc1N1CCN(c2ccccc2)CC1 | binding | competition with immobilised ligand | 1 µM | 84%
O=C(NCCCN1CCOCC1)c1ccc(Nc2nccc(-c3cc4ccccc4s3)n2)cc1 | binding | competition with immobilised ligand | 1 µM | 69%
Nc1ncc2c(n1)-c1c([nH]c3ccc(C#CC4CC4)cc13)CCCC2 | binding | competition with immobilised ligand | 1 µM | 92%
COc1ccc2c(O[C@@H]3C[C@H]4C(=O)N[C@]5(C(=O)O)CC5/C=C\CCCCC[C@H](NC(=O)OC5CCCC5)C(=O)N4C3)cc(-c3csc(NC(=O)C(C)C)n3)nc2c1C (some centres unmarked) | cell-free assay | competition with immobilised ligand | 1 µM | 100%
COc1ncc2cc3ccccc3nc2c1C#N | cell-free assay | competition with immobilised ligand | 5 µM | 88%
F[C@@H]1CCN(c2nccc(-c3cnn4ncccc34)n2)C1 | binding |  | 1 µM | 100%
N#Cc1ccccc1CSc1nnc2c(n1)[nH]c1ccccc12 | binding | competition with immobilised ligand | 10 µM | 78%
O=C(NCCCN1CCOCC1)c1ccc(Nc2ncc(Cl)c(-c3ccc(Cl)s3)n2)cc1 | binding | competition with immobilised ligand | 1 µM | 88%
COc1ccnn2ncc(-c3ccnc(N(C)C)n3)c12 | binding |  | 1 µM | 86%
O=C(N1CCS(=O)(=O)CC1)N1C[C@H](c2ccc(OC(F)(F)F)cc2)C[C@H](c2nc(C3CC3)no2)C1 | cell-free assay | competition with immobilised ligand | 1 µM | 90%
CN(C)c1nccc(-c2cnn3ncccc23)n1 | binding |  | 1 µM | 72%
O=C(NCCCC1CCCCC1)c1ccc(CNC(=O)c2cnn(-c3ccccc3)c2C(F)(F)F)cc1 | cell-free assay | competition with immobilised ligand | 0.1 µM | 100%
CNC(=O)[C@@H]1CC[C@@H](n2c(-c3ccc4cnccc4c3)nc3ccc(C(=O)NCc4cccc(C(N)=O)c4)cc32)C1 | binding | competition with immobilised ligand | 1 µM | 100%
CNCc1ccccc1-c1csc([C@@H](C)Nc2nc(C)nc3cc(OC)c(OC)cc23)c1 | cell-free assay | competition with immobilised ligand | 1 µM | 87%
N[C@@H]1CCN(c2nccc(-c3cnn4ncccc34)n2)C1 | binding |  | 1 µM | 53%
CCN1CCN(Cc2ccc(C(=O)Nc3ccc(C)c(Oc4ccc5c(c4)CC(=O)N5)c3)cc2C(F)(F)F)CC1 | binding | competition with immobilised ligand | 1 µM | 100%
CN(c1nccc(-c2cnn3ncccc23)n1)C1CC1 | binding |  | 1 µM | 100%
O=C(O)[C@@H]1[C@@H](Cn2nnc3ccccc3c2=O)CC[C@H]1C(=O)c1ccc(OCCC2CCOCC2)cc1 | cell-free assay | competition with immobilised ligand | 1 µM | 99%
O=C(c1ccc(Nc2nccc(-c3cc4ccccc4s3)n2)cc1)N1CCC(N2CCCC2)CC1 | binding | competition with immobilised ligand | 1 µM | 15%
Cc1nc(C2CCN(C(=O)c3ccc(OC(F)(F)F)cc3N)CC2)c2ncc(N3CCN(C)CC3)cc2n1 | cell-free assay | competition with immobilised ligand | 1 µM | 100%
C[C@@H]1CN(c2ccc3ncc(-c4ccc5[nH]nc(C6CC6)c5c4)n3n2)C[C@H](C)O1 | binding | competition with immobilised ligand | 0.5 µM | 100%
CN(C)c1ncc(F)c(-c2cnn3ncccc23)n1 | binding |  | 1 µM | 79%
